Assay results from ChEMBL document CHEMBL1139225, “Metabolism-based identification of a potent thrombin receptor antagonist” (J Med Chem, 2007).
In brackets after ≈: the same amount, converted by molar mass. Blank lines part the entries; values can stand above or below the compound they belong to. Activity calls are given as the source filed them. No cut-off for these calls is given here.

Columns and labels:
[1] = biological target: T1, Proteinase-activated receptor 1 (Homo sapiens, UniProt P25116); test: Displacement of [3H]haTRAP from PAR1 in human platelet membrane; format: cell membranes
T1 sequence (P25116 whole entry): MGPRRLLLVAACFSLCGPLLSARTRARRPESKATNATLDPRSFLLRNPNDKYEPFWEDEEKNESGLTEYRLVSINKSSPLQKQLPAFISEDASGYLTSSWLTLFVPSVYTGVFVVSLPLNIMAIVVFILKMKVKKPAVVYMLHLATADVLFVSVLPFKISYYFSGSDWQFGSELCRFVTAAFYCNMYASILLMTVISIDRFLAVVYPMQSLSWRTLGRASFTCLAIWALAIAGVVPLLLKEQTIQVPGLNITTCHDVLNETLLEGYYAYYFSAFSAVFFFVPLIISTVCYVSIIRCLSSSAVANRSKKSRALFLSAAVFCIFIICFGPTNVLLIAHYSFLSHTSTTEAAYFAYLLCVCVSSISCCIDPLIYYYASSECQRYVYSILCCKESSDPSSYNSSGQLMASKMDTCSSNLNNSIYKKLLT

[2] = Cmax in Sprague-Dawley rat at 300 mg/kg, po after 1 day; format: ADME, organism-based; design: dose 300 mg/kg, route oral; settings: in vivo
How it was run: (§1)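 Fed male Sprague Dawley rats, four per group, given the compound orally once daily for 10 consecutive days in 0.4% methylcellulose (100 and 300 mg/kg groups). On day 1 and day 10, plasma concentrations of parent and hydroxylated metabolites were measured at 1, 2, 4, 8, 12 and 24 h, giving AUC(0-24 h) and Cmax.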

[3] = AUC (0-24h) in Sprague-Dawley rat at 300 mg/kg, po after 10 days; format: ADME, organism-based; design: time < 24 hr, dose 300 mg/kg, route oral; settings: plasma; how it was run: as §1
[4] = test system: Rattus norvegicus; test: Increase in liver to body weight ratio in Sprague-Dawley rat at 100 mg/kg, po; format: functional
How it was run: (§2)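 Ten-day enzyme induction study. Fed male Sprague Dawley rats, four per group, were dosed orally once daily at 100 or 300 mg/kg in 0.4% methylcellulose. Liver/body weight ratio, spectral cytochrome P450, and CYP1A and CYP2B levels were expressed relative to a control group.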

[5] = test system: Rattus norvegicus; test: Increase in hepatic enzyme CYP1A in Sprague-Dawley rat at 100 mg/kg, po; format: functional; how it was run: as §2
[6] = test system: Rattus norvegicus; test: Increase in hepatic enzyme CYP1A in Sprague-Dawley rat at 300 mg/kg, po; format: functional; how it was run: as §2
[7] = test system: Rattus norvegicus; test: Increase in liver to body weight ratio in Sprague-Dawley rat at 300 mg/kg, po; format: functional; how it was run: as §2
[8] = Cmax in Sprague-Dawley rat at 300 mg/kg, po after 10 days; format: ADME, organism-based; design: dose 300 mg/kg, route oral; settings: in vivo; how it was run: as §1
[9] = test system: Rattus norvegicus; test: Increase in hepatic enzyme CYP2B in Sprague-Dawley rat at 100 mg/kg, po; format: functional; how it was run: as §2
[10] = test system: Rattus norvegicus; test: Increase in hepatic enzyme CYP2B in Sprague-Dawley rat at 300 mg/kg, po; format: functional; how it was run: as §2
[11] = AUC (0-24h) in Sprague-Dawley rat at 300 mg/kg, po after 1 day; format: ADME, organism-based; design: time < 24 hr, dose 300 mg/kg, route oral; settings: plasma; how it was run: as §1
[12] = AUC (0-6h) in rat at 10 mg/kg, po; format: ADME, organism-based; design: time < 6 hr, dose 10 mg/kg, route oral; settings: plasma
How it was run: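 Rat oral pharmacokinetics at 10 mg/kg dosed in 20% HPβCD. Plasma exposure was reported as AUC(0-6).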

[13] = Solubility of the compound; format: physicochemical
[14] = biological target: Cytochrome P450 2C9 (Homo sapiens, UniProt P11712); test: Inhibition of cytochrome P450 2C9 in human liver microsomes up to 10 uM; format: ADME, Microsome
How it was run: (§3)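 Human liver microsomes. The compound was tested at concentrations up to 10 µM for inhibition of CYP2D6, 3A4, 2C9 and 2C19.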

[15] = AUC (0-6h) in rat after oral administration; format: ADME, organism-based; design: time < 6 hr, route oral; settings: plasma
[16] = AUC (0-24h) in cynomolgus monkey at 1 mg/kg, po; format: ADME, organism-based, Macaca fascicularis; design: time < 24 hr, dose 1 mg/kg, route oral; settings: plasma
How it was run: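 Cynomolgus monkeys received a single oral dose of 1 mg/kg in 20% HPβCD. Blood levels were followed at various time points afterwards.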

[17] = biological target: Cytochrome P450 2C19 (Homo sapiens, UniProt P33261); test: Inhibition of cytochrome P450 2C19 in human liver microsomes up to 10 uM; format: ADME, Microsome; how it was run: as §3
[18] = biological target: Cytochrome P450 3A4 (Homo sapiens, UniProt P08684); test: Inhibition of cytochrome P450 3A4 in human liver microsomes up to 10 uM; format: ADME, Microsome; how it was run: as §3
[19] = test system: Platelet; test: Inhibition of haTRAP-induced platelet aggregation in cynomolgus monkey at 1 mg/kg after 6 hrs; format: functional, organism-based; design: dose 1 mg/kg; settings: Macaca fascicularis
How it was run: (§4)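 Ex-vivo assay in cynomolgus monkeys. The compound was given orally as a single dose (1 mg/kg or 3 mg/kg in 20% HPβCD). Platelet aggregation induced by haTRAP was then measured in samples taken after dosing, at time points up to 24 h.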

[20] = Bioavailability in cynomolgus monkey; format: ADME, organism-based, Macaca fascicularis; settings: in vivo
[21] = Inhibition of thrombin-mediated activation of calcium transients in human CASMC; format: functional
How it was run: (§5)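 Human coronary artery smooth muscle cells were loaded with the fluorescent calcium dye Fluo-3, and intracellular calcium was read on a fluorometric imaging plate reader. Thrombin served as the agonist in the inhibition format. For the agonist check, cells were treated with the compound alone.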

[22] = organism: Homo sapiens; test: Effect on elevation of calcium level in human CASMC; format: functional; how it was run: as §5
[23] = test system: Platelet; test: Inhibition of haTRAP-induced platelet aggregation in cynomolgus monkey at 3 mg/kg; format: functional, organism-based; design: dose 3 mg/kg; settings: Macaca fascicularis; how it was run: as §4
[24] = Inhibition of haTRAP-induced human platelet aggregation; format: functional, cell-based
How it was run: (§6)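 Washed platelets from healthy human donors who had been aspirin-free for 7 days were preincubated with the compound for 1 h. Aggregation was then triggered by 0.3 µM haTRAP, or by ADP for the specificity test. IC50 was derived for the haTRAP response.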

[25] = Inhibition of thrombin-stimulated [3H]thymidine incorporation in human CASMC; format: functional
How it was run: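 Human coronary artery smooth muscle cells were stimulated with thrombin. [3H]thymidine incorporation was measured, and an apparent Ki was derived.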

[26] = Inhibition of haTRAP-induced platelet aggregation in cynomolgus monkey at 1 mg/kg after 24 hr; format: functional; settings: Macaca fascicularis; how it was run: as §4
[27] = Oral absorption in cynomolgus monkey; format: ADME, organism-based, Macaca fascicularis; settings: in vivo
[28] = test system: Platelet; test: Inhibition of ADP-induced human platelet aggregation; format: functional, cell-based; how it was run: as §6
[29] = biological target: Cytochrome P450 2D6 (Homo sapiens, UniProt P10635); test: Inhibition of cytochrome P450 2D6 in human liver microsomes up to 10 uM; format: ADME, Microsome; how it was run: as §3
Sequence of Cytochrome P450 2D6 (P10635 whole entry): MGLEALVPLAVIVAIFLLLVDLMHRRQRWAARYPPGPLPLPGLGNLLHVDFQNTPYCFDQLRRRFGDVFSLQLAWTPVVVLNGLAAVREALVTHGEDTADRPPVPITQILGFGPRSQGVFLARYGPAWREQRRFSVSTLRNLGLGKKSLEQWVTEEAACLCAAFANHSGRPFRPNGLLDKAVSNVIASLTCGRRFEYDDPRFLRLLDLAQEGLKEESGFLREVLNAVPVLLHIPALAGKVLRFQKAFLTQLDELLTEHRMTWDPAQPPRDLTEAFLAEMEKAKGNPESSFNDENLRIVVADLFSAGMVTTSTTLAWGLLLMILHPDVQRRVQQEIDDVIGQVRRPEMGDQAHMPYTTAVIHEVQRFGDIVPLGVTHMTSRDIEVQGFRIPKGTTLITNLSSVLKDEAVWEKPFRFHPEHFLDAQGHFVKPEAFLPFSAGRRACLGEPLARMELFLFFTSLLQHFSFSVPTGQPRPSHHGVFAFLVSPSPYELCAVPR

Sequence of Cytochrome P450 2C9 (P11712 whole entry): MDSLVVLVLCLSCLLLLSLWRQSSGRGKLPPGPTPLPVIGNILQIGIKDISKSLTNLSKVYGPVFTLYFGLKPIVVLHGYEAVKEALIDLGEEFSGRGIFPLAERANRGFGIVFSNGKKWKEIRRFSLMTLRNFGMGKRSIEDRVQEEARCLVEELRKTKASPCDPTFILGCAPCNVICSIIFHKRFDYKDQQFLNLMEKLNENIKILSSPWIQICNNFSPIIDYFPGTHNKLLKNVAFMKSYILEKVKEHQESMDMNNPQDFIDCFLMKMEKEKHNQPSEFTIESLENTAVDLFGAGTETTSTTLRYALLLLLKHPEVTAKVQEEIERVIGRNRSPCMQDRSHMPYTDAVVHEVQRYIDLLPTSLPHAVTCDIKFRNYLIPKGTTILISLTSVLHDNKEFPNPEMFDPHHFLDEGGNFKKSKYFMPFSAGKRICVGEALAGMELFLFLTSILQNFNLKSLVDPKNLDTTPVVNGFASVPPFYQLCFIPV
Sequence of Cytochrome P450 2C19 (P33261 whole entry): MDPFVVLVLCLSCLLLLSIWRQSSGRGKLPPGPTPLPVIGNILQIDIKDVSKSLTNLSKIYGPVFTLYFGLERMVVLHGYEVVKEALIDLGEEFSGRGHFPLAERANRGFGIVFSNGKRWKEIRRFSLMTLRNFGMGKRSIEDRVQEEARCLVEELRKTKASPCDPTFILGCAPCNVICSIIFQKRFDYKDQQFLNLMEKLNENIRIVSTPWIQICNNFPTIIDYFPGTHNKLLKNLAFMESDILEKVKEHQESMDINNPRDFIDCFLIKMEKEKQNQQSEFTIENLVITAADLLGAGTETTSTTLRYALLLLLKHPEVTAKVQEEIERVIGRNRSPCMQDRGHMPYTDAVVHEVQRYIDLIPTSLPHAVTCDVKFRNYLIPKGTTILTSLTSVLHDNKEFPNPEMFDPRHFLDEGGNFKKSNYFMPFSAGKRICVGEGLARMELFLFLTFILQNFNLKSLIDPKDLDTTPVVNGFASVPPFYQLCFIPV
Sequence of Cytochrome P450 3A4 (P08684 whole entry): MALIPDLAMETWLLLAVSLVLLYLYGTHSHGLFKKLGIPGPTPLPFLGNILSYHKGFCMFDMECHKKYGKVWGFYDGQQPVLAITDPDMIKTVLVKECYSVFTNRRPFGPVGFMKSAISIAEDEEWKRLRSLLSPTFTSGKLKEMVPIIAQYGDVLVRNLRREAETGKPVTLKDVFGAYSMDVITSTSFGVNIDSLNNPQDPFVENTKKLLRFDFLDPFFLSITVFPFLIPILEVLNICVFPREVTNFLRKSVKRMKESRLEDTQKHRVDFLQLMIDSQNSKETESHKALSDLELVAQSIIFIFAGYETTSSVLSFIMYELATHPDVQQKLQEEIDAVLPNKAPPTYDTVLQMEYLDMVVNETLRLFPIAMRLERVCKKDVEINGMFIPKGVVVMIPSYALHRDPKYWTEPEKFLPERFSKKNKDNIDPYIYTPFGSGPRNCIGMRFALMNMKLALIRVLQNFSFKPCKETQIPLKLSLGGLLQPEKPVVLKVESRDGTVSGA

- Cmax [2]: 29000 ng/mL
- AUC at 24 h [3]: 21000 ng·h/mL
- Cmax [8]: 17000 ng/mL
- AUC(0-t) at 24 h [11]: 35000 ng·h/mL
SMILES: C[C@H]1OC(=O)[C@@H]2C[C@@H]3CCCC[C@H]3[C@H](/C=C/c3ccc(-c4cccc(C(F)(F)F)c4)cn3)[C@H]12
- Activity [4]: 10%
- Activity [5]: 1.8
- Activity [6]: 3.6
- Activity [7]: 34%
- Activity [9]: 2.5
- Activity [10]: 21

- AUC(0-t) at 6 h [12]: 1200 ng·h/mL
- IC50 [1]: 37 nM
- solubility [13]: 5 µM (≈ 2.46 µg/mL)
SMILES: C[C@H]1OC(=O)[C@@H]2C[C@@H]3CC(F)(F)CC[C@H]3[C@H](/C=C/c3ccc(-c4cccc(C(F)(F)F)c4)cn3)[C@H]12

- Cmax [2]: 58000 ng/mL
- IC50 [1]: 17 nM
- Ki [1]: 11 nM
- Activity [14]: Not Active
- AUC(0-t) at 6 h [15]: 6130 ng·h/mL
- AUC(0-t) at 24 h [16]: 3060 ng·h/mL
- AUC at 24 h [3]: 41000 ng·h/mL
- Activity [17]: Not Active
- Activity [18]: Not Active
- Cmax [8]: 25000 ng/mL
- bioavailability [20]: 89%
- Ki [21]: 85 nM
- IC50 [24]: 60 nM
- Ki [25]: 22 nM
- Fa [27]: 92%
- AUC(0-t) at 24 h [11]: 93000 ng·h/mL
- Activity [29]: Not Active
SMILES: C[C@H]1OC(=O)[C@@H]2C[C@@H]3C[C@H](O)CC[C@H]3[C@H](/C=C/c3ccc(-c4cccc(C(F)(F)F)c4)cn3)[C@H]12
- Activity [19]: Active
- Activity [22]: inactive
- Activity [23]: Active
- inhibition in vivo at 1 mg/kg [26]: 60%
- Activity [28]: inactive

- IC50 [1]: 481 nM
SMILES: C[C@H]1OC(=O)[C@@H]2C[C@@H]3CC[C@@H](O)C[C@H]3[C@H](/C=C/c3ccc(-c4cccc(C(F)(F)F)c4)cn3)[C@H]12

More lines, now with the values behind:

SMILES: C[C@H]1OC(=O)[C@@H]2C[C@@H]3CC(F)(F)CC[C@H]3[C@H](/C=C/c3ccc(-c4cccc(F)c4)cn3)[C@H]12
- IC50 [1]: 15 nM

SMILES: C[C@H]1OC(=O)[C@@H]2C[C@@H]3CC(F)(F)CC[C@H]3[C@H](/C=C/c3ccc(-c4ccccc4F)cn3)[C@H]12
- IC50 [1]: 28 nM

SMILES: C[C@H]1OC(=O)[C@@H]2C[C@@H]3C[C@H](O)CC[C@H]3[C@H](/C=C/c3ccc(-c4cccc(Cl)c4)cn3)[C@H]12
- IC50 [1]: 38.5 nM

SMILES: C[C@H]1OC(=O)[C@@H]2C[C@@H]3C[C@H](O)CC[C@H]3[C@H](/C=C/c3ccc(-c4cccc(Cl)c4Cl)cn3)[C@H]12
- IC50 [1]: 16.5 nM

SMILES: Cc1ccccc1-c1ccc(/C=C/[C@H]2[C@@H]3CC[C@@H](O)C[C@H]3C[C@H]3C(=O)O[C@H](C)[C@@H]23)nc1
- IC50 [1]: 70 nM

SMILES: Cc1cccc(-c2ccc(/C=C/[C@H]3[C@@H]4CCC(F)(F)C[C@H]4C[C@H]4C(=O)O[C@H](C)[C@@H]34)nc2)c1
- IC50 [1]: 80 nM

SMILES: C[C@H]1OC(=O)[C@@H]2C[C@@H]3C[C@H](O)CC[C@H]3[C@H](/C=C/c3ccc(-c4cc(Cl)ccc4Cl)cn3)[C@H]12
- IC50 [1]: 97 nM

SMILES: Cc1ccc(-c2ccc(/C=C/[C@H]3[C@@H]4CC[C@@H](O)C[C@H]4C[C@H]4C(=O)O[C@H](C)[C@@H]34)nc2)cc1
- IC50 [1]: 1370 nM
